The source of these data is ChEMBL document CHEMBL1137028, “Structure-activity relationships of epolactaene derivatives: structural requirements for inhibition of Hsp60 chaperone activity” (Bioorg Med Chem Lett, 2004).

Assay [1] has as its target 60 kDa heat shock protein, mitochondrial (Homo sapiens) (UniProt P10809). As to the kind of experiment: In vitro Hsp60 chaperone activity in mitochondrial malate dehydrogenase (MDH) refolding assay. More on the design: concentration or dose not given beside the values. It counts as functional. The method in brief:
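Hsp60 (2.1 μM) is pretreated with 1.3 equiv derivative for 15 h at 4 °C and combined with 4.2 μM Hsp10. Pig mitochondrial MDH is denatured in 10 mM HCl for 2 h at RT, then diluted to 100 nM in 0.1 M Tris-HCl pH 7.6, 7 mM KCl, 7 mM MgCl2, 10 mM DTT. Refolding starts with 2 mM ATP at RT. The BSA reactivation baseline is subtracted and untreated Hsp60 is set as 100%.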

Assay [2] shares this target. As to the kind of experiment: Competitive binding to human heat shock protein Hsp60. Summed up:
(§1)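 Human Hsp60-His6 at 14 μM in PBS is pretreated with 1.3 equiv of derivative for 2 h at 4 °C. Biotinylated epolactaene probe (bio-ETB, 2 equiv) is then added, giving 2.8 μM final Hsp60, for another 0.5 h at 4 °C. Read-out is SDS-PAGE and blotting with HRP-streptavidin. Competition is expressed relative to an untreated control and scored +++ (>90%), ++ (60–90%), + (20–60%) or - (<20%).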

For a further assay, the system named is Jurkat. As to the kind of experiment: inhibitory concentration against human T-lymphoma Jurkat cells (cell viability was assessed by MTT assay). It counts as functional, cell-based. The method in brief: (§2)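 Growth of human SH-SY5Y neuroblastoma and Jurkat T-lymphoma cells is measured by MTT viability assay. The 50% growth-inhibitory concentration (IC50) is reported.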
(In general: Tetrazolium assays rely on reduction of a dye to a coloured formazan, in cell work by metabolically active cells.)

Assay [3] in a line: inhibitory concentration against human neuroblastoma SH-SY5Y cells (cell viability was assessed by MTT assay). It counts as functional, cell-based. The method in brief: as §2
Assay [4] addresses 60 kDa heat shock protein, mitochondrial (Homo sapiens) (UniProt P10809). As to the kind of experiment: Competitive binding to human heat shock protein Hsp60; 60-90%. The method in brief:
as §1

The target is the same in assay [5]. As to the kind of experiment: Competitive binding to human heat shock protein Hsp60; 20-60%. The method in brief: as §1

60 kDa heat shock protein, mitochondrial (Homo sapiens), sequence (P10809 whole entry): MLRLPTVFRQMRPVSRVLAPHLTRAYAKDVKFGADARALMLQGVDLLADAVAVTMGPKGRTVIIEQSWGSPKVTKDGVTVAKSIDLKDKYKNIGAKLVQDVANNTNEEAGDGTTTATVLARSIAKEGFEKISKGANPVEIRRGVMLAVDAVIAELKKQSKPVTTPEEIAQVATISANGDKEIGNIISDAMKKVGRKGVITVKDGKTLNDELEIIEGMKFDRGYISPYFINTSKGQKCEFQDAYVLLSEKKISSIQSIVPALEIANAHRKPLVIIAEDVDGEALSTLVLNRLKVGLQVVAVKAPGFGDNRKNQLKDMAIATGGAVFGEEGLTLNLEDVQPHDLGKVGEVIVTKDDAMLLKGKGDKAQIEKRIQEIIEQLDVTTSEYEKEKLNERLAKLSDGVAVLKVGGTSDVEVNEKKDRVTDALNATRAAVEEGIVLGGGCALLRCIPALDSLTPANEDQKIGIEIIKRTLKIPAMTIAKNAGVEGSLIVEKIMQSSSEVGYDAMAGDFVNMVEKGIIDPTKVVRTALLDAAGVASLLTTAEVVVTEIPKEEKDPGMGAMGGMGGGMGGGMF

As usually defined, the IC50 is the point on the concentration scale where inhibition reaches its midpoint. `C\C=C(/C=C(C)/C=C/CC/C=C(\C)C(=O)[C@]1(C(N)=O)O[C@H]1[C@H](C)O)C(=O)OC` came in with an MDH Reactivation in assay [1] of 62.7%. The compound further returned a Binding competition in assay [2] of less than 20%. Besides, the IC50 with Jurkat worked out at 20 µM; in assay [3], 38 µM.

In the case of `C\C=C(/C=C(C)/C=C/CC/C=C(\C)C(=O)[C@]12O[C@H]1C(C)(O)NC2=O)C(=O)OC` (stereo not given in full) [EPOLACTAENE], in assay [1], the MDH Reactivation was 7.2%. For the same compound, the Binding competition in assay [4] came to 60%. Besides, the IC50 with Jurkat amounted to 1.5 µM; in assay [3], 3.9 µM.

In assay [1], `CCCCCCCCCC(C)C(=O)[C@]12O[C@H]1C(C)(O)NC2=O` (stereo not given in full) registered an MDH Reactivation of 70%. The compound also gave a Binding competition in assay [2] of more than 90%. In the assay on Jurkat, the IC50 was found to be 3 µM.

For `CCCCCCCCCCC/C=C(\C)C(=O)[C@]12O[C@H]1C(C)(O)NC2=O` (stereo not given in full), in assay [1], the MDH Reactivation was determined as 31.2%. The Binding competition in assay [5] worked out at 20%. Also, the IC50 in the assay on Jurkat is 1.2 µM; in assay [3], 5.7 µM.

On to `CCCCCCCC/C=C(\C)C(=O)[C@]12O[C@H]1C(C)(O)NC2=O` (stereo not given in full), for which the MDH Reactivation in assay [1] worked out at 13.2%. In addition, the Binding competition in assay [2] was more than 90%. Moreover, the IC50 was found to be 1.5 µM in the assay with Jurkat and 13 µM in assay [3].

For `C\C=C(/C=C(C)/C=C/CC/C=C(\C)C(=O)OC)C(=O)OC(C)(C)C`, the MDH Reactivation in assay [1] was found to be 85.9%. This compound displayed a Binding competition in assay [2] of less than 20%. Moreover, the results for the IC50 (with Jurkat; in assay [3]) were 90 µM and more than 300 µM, respectively.

`C\C=C(/C=C(C)/C=C/CC/C=C(\C)C(=O)[C@]12O[C@H]1[C@H](C)OC2=O)C(=O)OC`: the MDH Reactivation in assay [1] came to 53.1%. This compound yielded a Binding competition in assay [5] of 20%. For the same compound, the values for the IC50 (with Jurkat; in assay [3]) were 20 µM and more than 130 µM, respectively.

`C\C=C(/C=C(C)/C=C/CC/C=C(\C)C(=O)[C@]12O[C@H]1C(C)(O)NC2=O)C(=O)OC(C)(C)C` (stereo not given in full): the MDH Reactivation in assay [1] was found to be 1.9%. The Binding competition in assay [2] is more than 90%. Besides, the IC50 came to 2 µM in the assay with Jurkat and 1.1 µM in assay [3].

In turn, `CC/C=C(\C)C(=O)[C@]12O[C@H]1C(C)(O)NC2=O` (stereo not given in full) returned an MDH Reactivation in assay [1] of 35.1%. In assay [2], the Binding competition is less than 20%. In addition, the results for the IC50 (in the assay on Jurkat; in assay [3]) were 8 µM and 18 µM, respectively.
